Test results: ChEMBL document CHEMBL5321212, “Design, synthesis, and evaluation of substituted alkylindoles that activate G protein-coupled receptors distinct from the cannabinoid CB1 and CB2 receptors” (Eur J Med Chem, 2023)
Active and inactive are the calls of the source. The rule behind the calls is not given here.

What was measured:
[1] = Displacement of [3H]-WIN55212-2 from HEK293 cell membrane lacking CB1R and CB2R assessed as inhibition constant; assay type: cell membranes, Homo sapiens
How it was run: (§1)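 HEK293 membranes (P2 fractions from independent cultures) incubated with [³H]WIN55212-2 plus increasing concentrations of competitor; specific binding determined by filtration. Ki derived from competition curves, fitted as one or two sites (high and low affinity) where curves were biphasic. n = 3–8 independent membrane preparations, each run in triplicate.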

[2] = test system: Cell membrane; test: Displacement of [3H]-WIN55212-2 from HEK293 cell membrane lacking CB1R and CB2R at 1 uM; assay type: subcellular; conditions: Homo sapiens
[3] = test system: HEK293; test: (§2) Induction of [35S]GTPgammaS binding to HEK293 cell membrane lacking CB1R and CB2R by filtration assay; assay type: cell membranes; conditions: Homo sapiens
How it was run: (§3)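 [³⁵S]GTPγS binding to HEK293 cell membranes stimulated by compound. Gi/o dependence tested by pretreating cultured cells with pertussis toxin (100 ng/ml, 20 h). Where stated, CB1R antagonist […] (1 μM) or CB2R antagonist SR144528 (1 μM) was present. Mean ± SEM of n = 3–4 experiments, each in triplicate.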

[4] = test system: Cell membrane; test: Displacement of [3H]-WIN55212-2 from HEK293 cell membrane lacking CB1R and CB2R assessed as inhibition constant for higher affinity site; assay type: subcellular; conditions: Homo sapiens; how it was run: as §1
[5] = test system: Cell membrane; test: Displacement of [3H]-WIN55212-2 from HEK293 cell membrane lacking CB1R and CB2R assessed as inhibition constant for lower affinity site; assay type: subcellular; conditions: Homo sapiens; how it was run: as §1
[6] = test system: HEK293; test: Induction of HA-tagged human CB1R internalization in HEK293 cells; assay type: functional, cell-based
How it was run: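 HEK293 cells stably expressing HA-tagged human CB1R exposed to compound at 3 μM. Internalization measured and expressed as % of vehicle control. Antagonism tested with […] (1 μM). Positive control CP55940 (1 μM). Mean ± SEM of 3–5 independent experiments. One-way ANOVA with Bonferroni post-test.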

[7] = test system: HEK293; test: Induction of HA-tagged human CB2R internalization in HEK293 cells; assay type: functional, cell-based
How it was run: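 HEK293 cells stably expressing HA-tagged human CB2R exposed to compound at 3 μM. Internalization measured and expressed as % of vehicle control. Antagonism tested with AM630 (1 μM). Positive control CP55940 (1 μM). Mean ± SEM of 3–5 independent experiments. One-way ANOVA with Bonferroni post-test.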

[8] = test system: Cell membrane; test: Displacement of [3H]-WIN55212-2 from HEK293 cell membrane lacking CB1R and CB2R in presence of GTPgammaS by filtration assay; assay type: subcellular; conditions: Homo sapiens
How it was run: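 HEK293 membranes incubated with [³H]WIN55212-2 and test compound, with or without GTPγS (20 μM). Specific binding determined by filtration assay. Mean ± SEM of n = 3–4 experiments, each in triplicate.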

[9] = test system: HEK293; test: Induction of [35S]GTPgammaS binding to HEK293 cell membrane lacking CB1R and CB2R in presence of SR144528 by filtration assay; assay type: cell membranes; conditions: Homo sapiens; how it was run: as §3
[10] = test system: HEK293; test: Induction of [35S]GTPgammaS binding to HEK293 cell membrane lacking CB1R and CB2R in presence of SR141716 by filtration assay; assay type: cell membranes; conditions: Homo sapiens; how it was run: as §3
[11] = as §2; assay type: cell membranes, Homo sapiens; how it was run: as §3

Row | SMILES | Ki [1] | KiH [4] | KiL [5] | also measured
1 | Cc1ccc(C(=O)c2c(C(F)(F)F)n(CCN3CCOCC3)c3ccccc23)c2ccccc12 | 972 nM | – | – | –
2 | Cc1c(C(=O)c2cccc3ccccc23)c2cccc3c2n1[C@H](CN1CCOCC1)CO3 | – | – | – | Activity [2]: inactive
3 | CC1=C(CCN2CCOCC2)c2ccccc2/C1=C\c1cccc2ccccc12 | 466 nM | – | – | Activity [3]: Active
4 | Cc1ccc(C(=O)c2c(C)n(CCN3CCOCC3)c3ccc(Cl)cc23)c2ccccc12 | – | 10 nM | 2.3 µM | –
5 | Cc1c(C(=O)c2cccc3ccccc23)c2ccccc2n1C | – | 2.1 nM | 1 µM | –
6 | Cc1ccc(C(=O)c2c(C)n(CC(F)(F)F)c3ccccc23)c2ccccc12 | 1.8 nM | – | – | Activity [6]: inactive; Activity [7]: Active
7 | Cc1ccc(C(=O)c2c(C)n(CCN3CCOCC3)c3ccccc23)c2ccccc12 | – | 0.8 nM | 0.09 µM | Activity [6]: Active; Activity [7]: Active
8 | CCCn1c(C)c(C(=O)c2ccc(C)c3ccccc23)c2ccccc21 | 95 nM | – | – | –
9 | CCn1c(C)c(C(=O)c2ccc(C)c3ccccc23)c2ccccc21 | – | 1.5 nM | 0.085 µM | Activity [8]: Active; Activity [9]: Active; Activity [6]: inactive; Activity [7]: Active; Activity [10]: Active; EC50 [11]: 5 nM
10 | CC1=C(CCN2CCOCC2)c2ccccc2/C1=C/c1cccc2ccccc12 | 466 nM | – | – | –
11 | COc1ccc2c(c1)c(C(=O)c1ccc(C)c3ccccc13)c(C)n2CCN1CCOCC1 | – | – | – | Activity [2]: inactive
12 | CCn1cc(C(=O)c2ccc(C)c3ccccc23)c2ccccc21 | 102 nM | – | – | –
13 | Cc1ccc(C(=O)c2c(C)n(CCN3CCOCC3)c3cnccc23)c2ccccc12 | – | 5.8 nM | 2.1 µM | –
14 | Cc1ccc(C(=O)c2c(C)n(C)c3ccccc23)c2ccccc12 | – | 0.8 nM | 2.6 µM | –
15 | Cn1cc(C(=O)N2CCCc3ccccc32)c2ccccc21 | – | – | – | Activity [2]: inactive
16 | Cc1ccc(C(=O)c2c3n(c4ccccc24)CCCC3)c2ccccc12 | – | 5.5 nM | 2.6 µM | Activity [6]: Active; Activity [7]: Active
17 | Cc1ccc(C(=O)c2c(C)n(C3CC3)c3ccccc23)c2ccccc12 | 118 nM | – | – | –
18 | C1=C(CCN2CCOCC2)c2ccccc2/C1=C\c1cccc2ccccc12 | 437 nM | – | – | Activity [3]: Active
19 | Cc1ccc(C(=O)c2c(C)n(CCN3CCOCC3)c3ncccc23)c2ccccc12 | – | 0.4 nM | 0.382 µM | Activity [6]: Active; Activity [7]: Active; EC50 [11]: 1.1 nM
20 | CCCn1cc(C(=O)c2ccc(C)c3ccccc23)c2ccccc21 | 319 nM | – | – | –
21 | Cc1ccc(C(=O)c2c(C)n(CCN3CCOCC3)c3cc(Cl)ccc23)c2ccccc12 | 3.5 nM | – | – | EC50 [11]: 3.5 nM
22 | Cc1c(C(=O)c2cccc3ccccc23)c2cccc3c2n1[C@@H](CN1CCOCC1)CO3 | – | 0.027 nM | 0.0072 µM | –
23 | CCn1c(C)c(C(=O)c2ccc(OC)cc2)c2ccccc21 | – | – | – | Activity [2]: inactive
24 | Cc1ccc(C(=O)c2c(C)n(CCN3CCOCC3)c3cc(Cl)cc(Cl)c23)c2ccccc12 | – | – | – | Activity [2]: inactive
25 | C1=C(CCN2CCOCC2)c2ccccc2/C1=C/c1cccc2ccccc12 | 3400 nM | – | – | –
26 | COc1ccc2c(C(=O)c3ccc(C)c4ccccc34)c(C)n(CCN3CCOCC3)c2c1 | 113 nM | – | – | EC50 [11]: 229 nM
